System: HEK-293T
Experiment: Multiplex assay against HEK293T
Assay type: toxicity, cell-based
Settings: human
Outline: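 Phenotypes for tubulin, mitochondrial mass and membrane permeability are expressed as per cents of healthy-nucleus cells. Cells were stained live at seeding with Hoechst33342, BioTracker Green Microtubule Cytoskeleton Dye, MitoTracker Red and Annexin V Alexa Fluor 680, then imaged after compound addition on a CQ1 microscope at 37°C and 5% CO2. Machine-learning gating in CellPathfinder separated Hoechst high-intensity objects from normal cells, divided normal cells by nuclear state (healthy, pyknosed, fragmented) and divided pyknosed cells into mitotic or apoptotic.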

[1] = 12 h, 1 µM, compound concentration 1 uM, replicate 1
[2] = 12 h, 1 µM, compound concentration 1 uM, replicate 2
[3] = 12 h, 10 µM, compound concentration 10 uM, replicate 1
[4] = 12 h, 10 µM, compound concentration 10 uM, replicate 2
[5] = 24 h, 1 µM, compound concentration 1 uM, replicate 1
[6] = 24 h, 1 µM, compound concentration 1 uM, replicate 2
[7] = 24 h, 10 µM, compound concentration 10 uM, replicate 1
[8] = 24 h, 10 µM, compound concentration 10 uM, replicate 2
[9] = 48 h, 1 µM, compound concentration 1 uM, replicate 1
[10] = 48 h, 1 µM, compound concentration 1 uM, replicate 2
[11] = 48 h, 10 µM, compound concentration 10 uM, replicate 1
[12] = 48 h, 10 µM, compound concentration 10 uM, replicate 2

For `Cc1c(Cc2ccc3ccccc3n2)c2cc(F)ccc2n1CC(=O)O` [TIMAPIPRANT], the “Population Apoptotic (%)” value [1] was 42%, the “Population Fragmented Nuclei (%)” value [1] was 7% and the “Population Healthy Nuclei (%)” value [1] was 80%. The “Population Hoechst High Intensity Objects (%)” value [1] was 10%, the “Population Membrane Permeable-Phenotype (%)” value [1] was 0% and the “Population Mitochondria Different-Phenotype (%)” value [1] was 36%. For the same compound, the “Population Mitotic Cells (%)” value [1] was 57%, the “Population Normal (%)” value [1] was 89% and the “Population Pyknosed Nuclei (%)” value [1] was 11%. The “Population Tubulin-Different-Phenotype (%)” value [1] was 20%, the “Total Cell Count” value [1] was 394 and the “Population Fragmented Nuclei (%)” value [2] was 6%. For the same compound, the “Population Hoechst High Intensity Objects (%)” value [2] was 7%, the “Population Mitochondria Different-Phenotype (%)” value [2] was 55% and the “Population Normal (%)” value [2] was 92%. The “Population Pyknosed Nuclei (%)” value [2] was 12%, the “Population Tubulin-Different-Phenotype (%)” value [2] was 16% and the “Total Cell Count” value [2] was 280. The “Population Apoptotic (%)” value [3] was 32%, the “Population Fragmented Nuclei (%)” value [3] was 7% and the “Population Healthy Nuclei (%)” value [3] was 78%. The “Population Hoechst High Intensity Objects (%)” value [3] was 6%, the “Population Membrane Permeable-Phenotype (%)” value [3] was 0% and the “Population Mitochondria Different-Phenotype (%)” value [3] was 55%. For the same compound, the “Population Mitotic Cells (%)” value [3] was 67%, the “Population Normal (%)” value [3] was 93% and the “Population Pyknosed Nuclei (%)” value [3] was 14%. For the same compound, the “Population Tubulin-Different-Phenotype (%)” value [3] was 38%, the “Total Cell Count” value [3] was 434 and the “Population Apoptotic (%)” value [4] was 33%. The “Population Fragmented Nuclei (%)” value [4] was 6%, the “Population Hoechst High Intensity Objects (%)” value [4] was 5% and the “Population Mitochondria Different-Phenotype (%)” value [4] was 63%. The “Population Mitotic Cells (%)” value [4] was 66%, the “Population Normal (%)” value [4] was 94% and the “Population Pyknosed Nuclei (%)” value [4] was 15%. The “Population Tubulin-Different-Phenotype (%)” value [4] was 28%, the “Total Cell Count” value [4] was 354 and the “Population Apoptotic (%)” value [5] was 31%. For the same compound, the “Population Fragmented Nuclei (%)” value [5] was 10%, the “Population Healthy Nuclei (%)” value [5] was 81% and the “Population Hoechst High Intensity Objects (%)” value [5] was 4%. The “Population Membrane Permeable-Phenotype (%)” value [5] was 1%, the “Population Mitochondria Different-Phenotype (%)” value [5] was 20% and the “Population Mitotic Cells (%)” value [5] was 68%. The “Population Normal (%)” value [5] was 95%, the “Population Pyknosed Nuclei (%)” value [5] was 8% and the “Population Tubulin-Different-Phenotype (%)” value [5] was 15%. The “Total Cell Count” value [5] was 516, the “Population Apoptotic (%)” value [6] was 53% and the “Population Fragmented Nuclei (%)” value [6] was 7%. For the same compound, the “Population Healthy Nuclei (%)” value [6] was 83%, the “Population Hoechst High Intensity Objects (%)” value [6] was 5% and the “Population Membrane Permeable-Phenotype (%)” value [6] was 0%. For the same compound, the “Population Mitochondria Different-Phenotype (%)” value [6] was 38%, the “Population Mitotic Cells (%)” value [6] was 46% and the “Population Normal (%)” value [6] was 94%. The “Total Cell Count” value [6] was 381, the “Population Apoptotic (%)” value [7] was 32% and the “Population Fragmented Nuclei (%)” value [7] was 7%. The “Population Healthy Nuclei (%)” value [7] was 78%, the “Population Hoechst High Intensity Objects (%)” value [7] was 4% and the “Population Membrane Permeable-Phenotype (%)” value [7] was 0%. The “Population Mitochondria Different-Phenotype (%)” value [7] was 31%, the “Population Mitotic Cells (%)” value [7] was 67% and the “Population Normal (%)” value [7] was 95%. For the same compound, the “Population Pyknosed Nuclei (%)” value [7] was 13%, the “Population Tubulin-Different-Phenotype (%)” value [7] was 28% and the “Total Cell Count” value [7] was 560. For the same compound, the “Population Apoptotic (%)” value [8] was 37%, the “Population Fragmented Nuclei (%)” value [8] was 12% and the “Population Healthy Nuclei (%)” value [8] was 77%. The “Population Hoechst High Intensity Objects (%)” value [8] was 5%, the “Population Mitochondria Different-Phenotype (%)” value [8] was 44% and the “Population Mitotic Cells (%)” value [8] was 62%. For the same compound, the “Population Normal (%)” value [8] was 94%, the “Population Pyknosed Nuclei (%)” value [8] was 10% and the “Population Tubulin-Different-Phenotype (%)” value [8] was 20%. The “Total Cell Count” value [8] was 475, the “Population Apoptotic (%)” value [9] was 26% and the “Population Fragmented Nuclei (%)” value [9] was 13%. For the same compound, the “Population Healthy Nuclei (%)” value [9] was 78%, the “Population Hoechst High Intensity Objects (%)” value [9] was 2% and the “Population Membrane Permeable-Phenotype (%)” value [9] was 1%. For the same compound, the “Population Mitochondria Different-Phenotype (%)” value [9] was 9%, the “Population Mitotic Cells (%)” value [9] was 73% and the “Population Normal (%)” value [9] was 97%. For the same compound, the “Population Pyknosed Nuclei (%)” value [9] was 8%, the “Population Tubulin-Different-Phenotype (%)” value [9] was 6% and the “Total Cell Count” value [9] was 799. The “Population Apoptotic (%)” value [10] was 17%, the “Population Fragmented Nuclei (%)” value [10] was 15% and the “Population Healthy Nuclei (%)” value [10] was 76%. The “Population Hoechst High Intensity Objects (%)” value [10] was 3%, the “Population Membrane Permeable-Phenotype (%)” value [10] was 0% and the “Population Mitochondria Different-Phenotype (%)” value [10] was 25%. The “Population Mitotic Cells (%)” value [10] was 82%, the “Population Normal (%)” value [10] was 96% and the “Population Tubulin-Different-Phenotype (%)” value [10] was 12%. For the same compound, the “Total Cell Count” value [10] was 566, the “Population Apoptotic (%)” value [11] was 33% and the “Population Fragmented Nuclei (%)” value [11] was 10%. For the same compound, the “Population Healthy Nuclei (%)” value [11] was 79%, the “Population Hoechst High Intensity Objects (%)” value [11] was 4% and the “Population Membrane Permeable-Phenotype (%)” value [11] was 1%. The “Population Mitochondria Different-Phenotype (%)” value [11] was 24%, the “Population Mitotic Cells (%)” value [11] was 66% and the “Population Normal (%)” value [11] was 95%. For the same compound, the “Population Pyknosed Nuclei (%)” value [11] was 9%, the “Population Tubulin-Different-Phenotype (%)” value [11] was 17% and the “Total Cell Count” value [11] was 752. The “Population Apoptotic (%)” value [12] was 36%, the “Population Fragmented Nuclei (%)” value [12] was 14% and the “Population Healthy Nuclei (%)” value [12] was 78%. For the same compound, the “Population Membrane Permeable-Phenotype (%)” value [12] was 0%, the “Population Mitochondria Different-Phenotype (%)” value [12] was 33% and the “Population Mitotic Cells (%)” value [12] was 63%. For the same compound, the “Population Pyknosed Nuclei (%)” value [12] was 6%, the “Population Tubulin-Different-Phenotype (%)” value [12] was 16% and the “Total Cell Count” value [12] was 630.

— ChEMBL document CHEMBL5058577, “EUbOPEN Chemogenomics Library 2 (Multiplex)” (2022)
